The results in this text go back to ChEMBL document CHEMBL1139898, “Structural effects on the phosphorylation of 3-substituted 1-beta-D-ribofuranosyl-1,2,4-triazoles by human adenosine kinase” (Bioorg Med Chem Lett, 2007).

Experiment [1] concerns the target Adenosine kinase (Homo sapiens) (UniProt P55263). Kind of experiment: Inhibition of human adenosine kinase ribavirin phosphorylation activity. In short, it runs like this: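 Human adenosine kinase (clone 20-1) in Hepes pH 6.0 buffer with KCl, MgCl₂, 1 mM ATP, BSA, deoxycoformycin at 37 °C; 0.1 μM ribavirin initial substrate with test compound at 400 μM; ribavirin monophosphate formation followed by timed aliquots, acid quench and anion-exchange HPLC with UV detection.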

The target is the same in experiment [2]. Kind of experiment: Specific activity of human adenosine kinase. In short, it runs like this: (§1)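 Aliquots at 0, 1, 2, 4 h quenched with perchloric acid, neutralized, monophosphate resolved by anion-exchange HPLC (ammonium phosphate gradient), UV at λmax; conversion kept <10%, linear.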
Experiment [3] has the same target. The experiment is described as follows: Activity of human adenosine kinase relative to ribavirin. Also noted: concentration or dose not given beside the values. In short, it runs like this:
as §1

Calls of active or inactive are those of the source. No cut-off for these calls is given here.

Adenosine kinase (Homo sapiens), sequence (P55263 2-362 limits assumed): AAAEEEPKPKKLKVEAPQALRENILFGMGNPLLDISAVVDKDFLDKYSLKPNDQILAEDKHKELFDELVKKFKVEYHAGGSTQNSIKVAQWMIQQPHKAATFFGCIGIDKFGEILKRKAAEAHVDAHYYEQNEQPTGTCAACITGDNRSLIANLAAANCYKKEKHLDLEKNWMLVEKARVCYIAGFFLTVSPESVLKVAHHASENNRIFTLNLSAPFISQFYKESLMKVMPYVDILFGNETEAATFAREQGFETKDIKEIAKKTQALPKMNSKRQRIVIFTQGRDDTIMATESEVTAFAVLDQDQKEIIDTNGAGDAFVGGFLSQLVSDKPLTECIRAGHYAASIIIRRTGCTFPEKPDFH

As to `CC(=O)Nc1ncn([C@@H]2O[C@H](CO)[C@@H](O)[C@H]2O)n1`, in experiment [1], the result was inactive. In addition, the Activity in experiment [2] was less than 4 nmol/mg/h; in experiment [3], less than 2%.
Take `CNC(=O)c1ncn([C@@H]2O[C@H](CO)[C@@H](O)[C@H]2O)n1`: in experiment [1], the outcome was inactive. Further, the Activity came out at 19 nmol/mg/h in experiment [2] and 9% in experiment [3].
In the case of `O=C(O)c1ncn([C@@H]2O[C@H](CO)[C@@H](O)[C@H]2O)n1`, the outcome in experiment [1] was inactive. The figures for the Activity in experiment [2] and in experiment [3] were less than 4 nmol/mg/h and less than 2%, respectively.
For `NC(=O)c1ncn([C@@H]2O[C@H](CO)[C@@H](O)[C@H]2O)n1`, the Activity in experiment [2] worked out at 203 nmol/mg/h.
For `COC(=N)c1ncn([C@@H]2O[C@H](CO)[C@@H](O)[C@H]2O)n1`, in experiment [1], the outcome was inactive. Moreover, the values for the Activity in experiment [2] and in experiment [3] were less than 4 nmol/mg/h and less than 2%, respectively.
The matching figures for `C/N=C(/N)c1ncn([C@@H]2O[C@H](CO)[C@@H](O)[C@H]2O)n1`: “inactive”, 11 nmol/mg/h and 5%.
In the same order, the values of `CC(=O)c1ncn([C@@H]2O[C@H](CO)[C@@H](O)[C@H]2O)n1` are “inactive”, 20 nmol/mg/h and 10%.
As to `O=[N+]([O-])c1ncn([C@@H]2O[C@H](CO)[C@@H](O)[C@H]2O)n1`, the outcome in experiment [1] was inactive. The Activity in experiment [2] amounted to 36 nmol/mg/h; in experiment [3], 18%.
